The values below come from ChEMBL document CHEMBL2424622, “Development of amino-pyrimidine inhibitors of c-Jun N-terminal kinase (JNK): kinase profiling guided optimization of a 1,2,3-benzotriazole lead” (Bioorg Med Chem Lett, 2013).

Data set [1] addresses Serine/threonine-protein kinase 10 (Homo sapiens) (UniProt O94804). Briefly: Competitive binding affinity to STK10 (unknown origin) at 10 uM in presence of ATP relative to control.
Data set [2] has as its target Serine/threonine-protein kinase ULK3 (Mus musculus) (UniProt Q3U3Q1). Briefly: Competitive binding affinity to mouse ULK3 at 10 uM in presence of ATP relative to control.
For data set [3], the target named is Activated CDC42 kinase 1 (Homo sapiens) (UniProt Q07912). In words: Competitive binding affinity to ACK1 (unknown origin) at 10 uM in presence of ATP relative to control.
Activated CDC42 kinase 1 (Homo sapiens), sequence (Q07912 whole entry, looked up): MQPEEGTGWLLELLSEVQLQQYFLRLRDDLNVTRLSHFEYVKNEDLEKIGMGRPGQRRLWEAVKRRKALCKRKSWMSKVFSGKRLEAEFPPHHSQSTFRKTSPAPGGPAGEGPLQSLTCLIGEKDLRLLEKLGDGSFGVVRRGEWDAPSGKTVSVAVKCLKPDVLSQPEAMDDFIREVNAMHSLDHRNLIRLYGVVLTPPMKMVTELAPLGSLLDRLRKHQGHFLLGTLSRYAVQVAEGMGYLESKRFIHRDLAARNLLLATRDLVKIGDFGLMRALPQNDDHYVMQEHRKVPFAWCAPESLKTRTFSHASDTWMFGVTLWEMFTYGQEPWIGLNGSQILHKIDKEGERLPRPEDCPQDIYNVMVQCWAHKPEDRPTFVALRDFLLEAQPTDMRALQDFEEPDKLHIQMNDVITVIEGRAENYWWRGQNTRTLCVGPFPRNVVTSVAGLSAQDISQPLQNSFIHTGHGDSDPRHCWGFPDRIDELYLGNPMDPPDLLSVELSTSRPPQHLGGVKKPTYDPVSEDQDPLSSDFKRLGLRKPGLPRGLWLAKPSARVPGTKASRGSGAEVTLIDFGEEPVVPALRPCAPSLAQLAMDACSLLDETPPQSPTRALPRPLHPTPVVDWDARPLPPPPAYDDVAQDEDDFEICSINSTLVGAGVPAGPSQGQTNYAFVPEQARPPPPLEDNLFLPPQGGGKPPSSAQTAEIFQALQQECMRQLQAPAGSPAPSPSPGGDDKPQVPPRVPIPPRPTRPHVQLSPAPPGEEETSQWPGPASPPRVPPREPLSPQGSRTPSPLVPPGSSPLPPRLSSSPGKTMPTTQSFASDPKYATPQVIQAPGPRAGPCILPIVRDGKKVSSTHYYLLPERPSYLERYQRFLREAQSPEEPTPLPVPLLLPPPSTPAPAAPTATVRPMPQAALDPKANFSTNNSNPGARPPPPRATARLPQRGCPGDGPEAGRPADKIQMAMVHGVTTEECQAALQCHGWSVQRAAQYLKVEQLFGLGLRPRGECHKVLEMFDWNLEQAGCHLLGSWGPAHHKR
For data set [4], the target named is T1, Serine/threonine-protein kinase STK11 (Homo sapiens) (UniProt Q15831).
T1 sequence (whole entry): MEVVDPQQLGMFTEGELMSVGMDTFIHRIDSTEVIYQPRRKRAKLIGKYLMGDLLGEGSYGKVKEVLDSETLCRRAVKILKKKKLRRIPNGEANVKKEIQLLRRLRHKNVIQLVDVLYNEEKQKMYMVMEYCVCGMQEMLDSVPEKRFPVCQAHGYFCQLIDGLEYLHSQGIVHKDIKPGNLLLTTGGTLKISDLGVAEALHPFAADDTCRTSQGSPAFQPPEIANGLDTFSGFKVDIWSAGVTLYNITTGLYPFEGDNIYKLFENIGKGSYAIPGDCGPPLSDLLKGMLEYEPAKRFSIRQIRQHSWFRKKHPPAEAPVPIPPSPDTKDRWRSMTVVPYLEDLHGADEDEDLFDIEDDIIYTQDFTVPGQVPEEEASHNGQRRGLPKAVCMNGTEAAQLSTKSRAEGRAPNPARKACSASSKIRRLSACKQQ
Briefly: Competitive binding affinity to STK11 (unknown origin) at 10 uM in presence of ATP relative to control.

The next data set deals with Rattus norvegicus. Briefly: Cmax in Hanover-Wistar rat at 2 mg/kg, po. In kind it is ADME, organism-based. The following applies: in vivo. The arrangement: dose 2 mg/kg, route oral.
Data set [5] in a line: AUC (0 to infinity) in Hanover-Wistar rat at 20 mg/kg, po. In kind it is ADME, organism-based. The arrangement: time infinity, dose 20 mg/kg, route oral. The conditions noted are these: plasma.
The target of data set [6] is Myosin light chain kinase family member 4 (Homo sapiens, UniProt Q86YV6). In words: Binding affinity to SgK085 (unknown origin).
Data set [7] addresses Interferon-induced, double-stranded RNA-activated protein kinase (Homo sapiens, UniProt P19525). In words: Binding affinity to PRKR (unknown origin).
The target of data set [8] is Serine/threonine-protein kinase DCLK3 (Homo sapiens, UniProt Q9C098). In words: Binding affinity to DCAMKL3 (unknown origin).
The target of data set [9] is NUAK family SNF1-like kinase 2 (Homo sapiens, UniProt Q9H093). Briefly: Binding affinity to SNARK (unknown origin).
Data set [10] has as its target Mitogen-activated protein kinase 3 (Homo sapiens, UniProt P27361). In words: Binding affinity to ERK1 (unknown origin).
Data set [11] concerns the target Mitogen-activated protein kinase 6 (Homo sapiens, UniProt Q16659). Briefly: Binding affinity to ERK3 (unknown origin).
Data set [12] in a line: Intrinsic permeability from apical to basolateral side in human Caco2 cells at 10 uM. In kind it is ADME, cell-based. The following applies: Caco-2, read-out: permeability. (In general: Caco-2 cells form a polarised layer with tight junctions and transporters.)
In another data set the target is LIM domain kinase 2 (Homo sapiens, UniProt P53671). Briefly: Binding affinity to LIMK2 (unknown origin).
Data set [13] concerns the target Dual specificity mitogen-activated protein kinase kinase 6 (Homo sapiens, UniProt P52564). In words: Binding affinity to MEK6 (unknown origin).
Data set [14] can be described thus: Clearance in human liver microsomes. In kind it is ADME, Microsome. The conditions noted are these: read-out: CLH. The procedure, abridged:
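Intrinsic clearance was measured in vitro in human liver microsomes and expressed per mg microsomal protein.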
Background: Microsomes from liver hold many membrane-bound enzymes, among them those of drug oxidation.

In data set [15] the target is Mitogen-activated protein kinase 14 (Homo sapiens, UniProt Q16539). Briefly: Binding affinity to p38-alpha (unknown origin).
The nature of data set [16]: AUC (0 to infinity) in Hanover-Wistar rat at 2 mg/kg, po. The format is ADME, organism-based. Set-up: time infinity, dose 2 mg/kg, route oral. The conditions noted are these: plasma.
For data set [17], the target named is Serine/threonine-protein kinase Nek7 (Homo sapiens, UniProt Q8TDX7). In words: Binding affinity to NEK7 (unknown origin).
Data set [18] can be described thus: Half life in Hanover-Wistar rat at 20 mg/kg, po. The following applies: in vivo. The arrangement: dose 20 mg/kg, route oral. In kind it is ADME, organism-based.
For data set [19], the target named is Atypical kinase COQ8A, mitochondrial (Homo sapiens, UniProt Q8NI60). In words: Binding affinity to ADCK3 (unknown origin).
Data set [20] has as its target Dual specificity protein kinase TTK (Homo sapiens, UniProt P33981). In words: Binding affinity to TTK (unknown origin).
Data set [21] concerns the target Platelet-derived growth factor receptor beta (Homo sapiens, UniProt P09619). Briefly: Binding affinity to PDGFRB (unknown origin).
For data set [22], the target named is T2, Serine/threonine-protein kinase DCLK3 (Homo sapiens) (UniProt Q9C098).
T2 sequence (whole entry): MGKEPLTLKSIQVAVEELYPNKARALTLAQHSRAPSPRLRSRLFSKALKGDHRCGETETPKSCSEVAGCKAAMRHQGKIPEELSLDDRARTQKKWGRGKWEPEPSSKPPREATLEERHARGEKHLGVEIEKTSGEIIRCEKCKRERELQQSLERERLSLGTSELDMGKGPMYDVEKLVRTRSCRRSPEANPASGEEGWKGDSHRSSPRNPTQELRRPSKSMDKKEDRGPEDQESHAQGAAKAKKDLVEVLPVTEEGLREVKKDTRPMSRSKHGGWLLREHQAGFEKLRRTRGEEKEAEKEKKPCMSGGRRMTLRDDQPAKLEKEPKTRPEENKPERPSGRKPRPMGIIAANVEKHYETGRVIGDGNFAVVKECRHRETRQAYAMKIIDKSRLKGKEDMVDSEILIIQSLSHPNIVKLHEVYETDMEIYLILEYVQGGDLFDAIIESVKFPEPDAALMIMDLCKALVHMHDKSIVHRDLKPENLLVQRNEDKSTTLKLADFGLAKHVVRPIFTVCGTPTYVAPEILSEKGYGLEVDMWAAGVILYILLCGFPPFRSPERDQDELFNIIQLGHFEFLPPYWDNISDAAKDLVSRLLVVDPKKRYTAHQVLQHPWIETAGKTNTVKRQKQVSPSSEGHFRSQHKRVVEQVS
In words: Competitive binding affinity to DCAMKL3 (unknown origin) at 10 uM in presence of ATP relative to control.

Data set [23] can be described thus: Fraction unbound in human plasma. The format is ADME, cell-free.
Data set [24] deals with Mitogen-activated protein kinase 8 (Homo sapiens, UniProt P45983). Briefly: Binding affinity to JNK1 (unknown origin).
Mitogen-activated protein kinase 8, sequence (P45983 whole entry): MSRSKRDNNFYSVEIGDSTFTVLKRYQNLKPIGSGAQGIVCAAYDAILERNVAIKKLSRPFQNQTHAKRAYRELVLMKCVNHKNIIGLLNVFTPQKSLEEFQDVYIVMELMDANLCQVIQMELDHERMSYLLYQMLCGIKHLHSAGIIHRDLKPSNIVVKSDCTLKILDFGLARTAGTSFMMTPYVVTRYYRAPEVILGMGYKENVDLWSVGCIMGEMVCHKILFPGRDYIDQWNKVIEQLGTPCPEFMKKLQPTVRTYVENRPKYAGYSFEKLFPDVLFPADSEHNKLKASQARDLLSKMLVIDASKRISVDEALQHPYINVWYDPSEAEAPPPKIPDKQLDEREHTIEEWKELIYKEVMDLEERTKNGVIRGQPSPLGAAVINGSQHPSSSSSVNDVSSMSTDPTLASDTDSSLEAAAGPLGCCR
In data set [25] the target is Citron Rho-interacting kinase (Homo sapiens, UniProt O14578). In words: Competitive binding affinity to CIT (unknown origin) at 10 uM in presence of ATP relative to control.
Citron Rho-interacting kinase, sequence (O14578 whole entry): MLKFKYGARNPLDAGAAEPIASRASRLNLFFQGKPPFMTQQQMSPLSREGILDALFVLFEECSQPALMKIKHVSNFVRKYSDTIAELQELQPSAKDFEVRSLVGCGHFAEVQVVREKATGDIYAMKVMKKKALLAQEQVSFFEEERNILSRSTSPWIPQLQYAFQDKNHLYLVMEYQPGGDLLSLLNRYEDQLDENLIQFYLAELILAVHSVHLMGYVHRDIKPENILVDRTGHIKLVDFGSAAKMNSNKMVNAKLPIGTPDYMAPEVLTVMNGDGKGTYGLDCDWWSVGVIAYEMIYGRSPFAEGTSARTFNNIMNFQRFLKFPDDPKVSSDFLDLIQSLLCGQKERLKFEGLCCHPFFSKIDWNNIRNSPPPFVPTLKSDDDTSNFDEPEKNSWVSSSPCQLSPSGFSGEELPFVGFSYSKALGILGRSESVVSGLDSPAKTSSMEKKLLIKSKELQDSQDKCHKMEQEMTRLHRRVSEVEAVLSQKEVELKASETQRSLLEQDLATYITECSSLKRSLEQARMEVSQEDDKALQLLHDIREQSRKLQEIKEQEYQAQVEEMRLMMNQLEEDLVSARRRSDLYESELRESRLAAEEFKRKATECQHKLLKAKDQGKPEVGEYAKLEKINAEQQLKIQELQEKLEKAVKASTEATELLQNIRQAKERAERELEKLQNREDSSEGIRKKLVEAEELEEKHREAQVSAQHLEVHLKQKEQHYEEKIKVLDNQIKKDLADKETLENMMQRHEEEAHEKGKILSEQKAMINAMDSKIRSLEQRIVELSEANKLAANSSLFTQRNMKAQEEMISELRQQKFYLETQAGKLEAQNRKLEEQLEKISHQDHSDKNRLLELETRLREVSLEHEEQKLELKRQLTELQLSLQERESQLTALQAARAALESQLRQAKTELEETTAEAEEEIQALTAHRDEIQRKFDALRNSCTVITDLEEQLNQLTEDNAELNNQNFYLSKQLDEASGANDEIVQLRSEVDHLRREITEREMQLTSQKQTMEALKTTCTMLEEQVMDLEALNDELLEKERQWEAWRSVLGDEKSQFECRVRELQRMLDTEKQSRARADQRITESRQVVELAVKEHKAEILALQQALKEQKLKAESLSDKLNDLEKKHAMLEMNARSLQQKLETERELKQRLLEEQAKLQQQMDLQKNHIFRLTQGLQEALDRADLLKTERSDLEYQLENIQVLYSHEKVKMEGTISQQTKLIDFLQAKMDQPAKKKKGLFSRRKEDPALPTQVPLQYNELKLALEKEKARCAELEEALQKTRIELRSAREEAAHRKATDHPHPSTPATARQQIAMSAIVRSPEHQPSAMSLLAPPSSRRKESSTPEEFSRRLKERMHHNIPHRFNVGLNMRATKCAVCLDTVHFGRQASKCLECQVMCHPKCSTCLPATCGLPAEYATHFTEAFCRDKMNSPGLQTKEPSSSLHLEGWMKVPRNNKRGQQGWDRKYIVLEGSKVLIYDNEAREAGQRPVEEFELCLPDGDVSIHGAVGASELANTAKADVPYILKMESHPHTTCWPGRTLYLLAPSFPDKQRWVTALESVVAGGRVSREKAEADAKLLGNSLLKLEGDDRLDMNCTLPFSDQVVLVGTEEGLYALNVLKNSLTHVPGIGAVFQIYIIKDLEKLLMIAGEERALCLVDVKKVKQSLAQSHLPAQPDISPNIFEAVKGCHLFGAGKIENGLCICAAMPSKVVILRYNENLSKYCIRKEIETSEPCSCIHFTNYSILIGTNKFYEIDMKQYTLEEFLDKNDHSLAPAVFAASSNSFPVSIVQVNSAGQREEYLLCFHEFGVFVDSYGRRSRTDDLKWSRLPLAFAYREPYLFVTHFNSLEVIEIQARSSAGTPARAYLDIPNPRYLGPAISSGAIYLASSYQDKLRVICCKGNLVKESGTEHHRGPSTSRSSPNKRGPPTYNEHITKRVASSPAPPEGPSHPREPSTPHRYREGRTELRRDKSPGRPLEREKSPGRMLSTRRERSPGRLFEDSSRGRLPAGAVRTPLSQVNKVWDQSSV
Data set [26] concerns the target Wee1-like protein kinase (Homo sapiens) (UniProt P30291). Briefly: Competitive binding affinity to WEE1 (unknown origin) at 10 uM in presence of ATP relative to control.
The next data set is filed under the species Homo sapiens. In words: Competitive binding affinity to EGFR S752 to I759 deletion mutant (unknown origin) at 10 uM in presence of ATP relative to control.
Data set [27] deals with Serine/threonine-protein kinase 25 (Homo sapiens) (UniProt O00506). In words: Competitive binding affinity to STK25 (unknown origin) at 10 uM in presence of ATP relative to control.
The target of another data set is Cytochrome P450 2C9 (Homo sapiens, UniProt P11712). Briefly: Inhibition of CYP2C9 (unknown origin). In kind it is ADME.

Wee1-like protein kinase (Homo sapiens), sequence (P30291 whole entry, looked up): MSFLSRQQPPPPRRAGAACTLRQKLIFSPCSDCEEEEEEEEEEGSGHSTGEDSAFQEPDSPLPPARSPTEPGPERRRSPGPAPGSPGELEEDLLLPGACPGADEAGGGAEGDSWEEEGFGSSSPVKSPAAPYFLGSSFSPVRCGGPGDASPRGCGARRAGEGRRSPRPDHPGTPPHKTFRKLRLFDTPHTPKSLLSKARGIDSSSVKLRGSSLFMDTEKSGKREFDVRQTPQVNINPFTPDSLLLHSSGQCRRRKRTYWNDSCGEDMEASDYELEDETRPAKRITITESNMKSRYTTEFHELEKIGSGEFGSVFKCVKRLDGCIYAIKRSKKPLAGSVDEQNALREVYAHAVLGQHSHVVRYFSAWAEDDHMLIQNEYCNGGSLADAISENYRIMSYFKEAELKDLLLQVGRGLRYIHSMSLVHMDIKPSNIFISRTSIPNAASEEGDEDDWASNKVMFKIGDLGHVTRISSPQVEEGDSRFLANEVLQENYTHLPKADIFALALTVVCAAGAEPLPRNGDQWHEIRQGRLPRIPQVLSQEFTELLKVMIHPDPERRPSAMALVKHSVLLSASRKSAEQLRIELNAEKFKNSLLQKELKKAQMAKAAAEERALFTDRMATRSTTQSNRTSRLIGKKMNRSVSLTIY
Serine/threonine-protein kinase 10 (Homo sapiens), sequence (O94804 whole entry, looked up): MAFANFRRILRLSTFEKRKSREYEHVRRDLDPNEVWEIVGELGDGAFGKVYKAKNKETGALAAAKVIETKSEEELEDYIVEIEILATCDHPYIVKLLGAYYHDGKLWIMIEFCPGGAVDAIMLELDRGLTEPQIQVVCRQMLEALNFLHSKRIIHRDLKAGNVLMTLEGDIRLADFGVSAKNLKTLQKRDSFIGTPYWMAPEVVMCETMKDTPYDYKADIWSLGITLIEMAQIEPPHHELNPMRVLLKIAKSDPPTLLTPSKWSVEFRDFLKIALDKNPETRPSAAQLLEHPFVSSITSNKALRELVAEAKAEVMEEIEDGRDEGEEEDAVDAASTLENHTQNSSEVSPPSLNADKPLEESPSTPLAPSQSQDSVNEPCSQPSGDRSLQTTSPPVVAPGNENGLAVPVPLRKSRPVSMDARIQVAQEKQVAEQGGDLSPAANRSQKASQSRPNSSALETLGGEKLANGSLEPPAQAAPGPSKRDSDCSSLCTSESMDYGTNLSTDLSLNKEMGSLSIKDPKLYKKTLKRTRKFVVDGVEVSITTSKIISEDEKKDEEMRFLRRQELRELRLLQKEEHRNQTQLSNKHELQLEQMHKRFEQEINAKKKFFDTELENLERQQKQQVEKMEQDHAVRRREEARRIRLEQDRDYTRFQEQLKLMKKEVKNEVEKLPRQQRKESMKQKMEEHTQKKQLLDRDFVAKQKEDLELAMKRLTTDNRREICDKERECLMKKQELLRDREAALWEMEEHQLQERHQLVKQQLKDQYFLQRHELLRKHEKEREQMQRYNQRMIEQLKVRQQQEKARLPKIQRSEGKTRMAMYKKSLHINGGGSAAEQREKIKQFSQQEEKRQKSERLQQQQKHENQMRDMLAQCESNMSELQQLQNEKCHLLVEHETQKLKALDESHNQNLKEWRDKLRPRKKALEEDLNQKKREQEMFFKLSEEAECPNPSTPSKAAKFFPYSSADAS

One may read the inhibition as how much of the control response was suppressed. Turning to `O=C([C@H]1CC[C@H](Nc2nccc(-n3nnc4ccccc43)n2)CC1)N1CCOCC1`, the inhibition in data set [1], in data set [2], in data set [3] and in data set [4] was below 50% in each case.

A word on the Cmax: it is the highest concentration seen after dosing. The AUC(0-inf) is total exposure, with the tail of the curve extrapolated. Lower therefore signals low exposure. As usually defined, the Kd is the constant that tells how readily two partners part at equilibrium. By half-life is commonly meant the time needed for the level to fall by half in the phase considered. Broadly, the fraction unbound is the share of the substance not bound to proteins or other matrix. Lower therefore signals extensive binding. `CS(=O)(=O)CCCOc1cccc2c1ccn2-c1ccnc(N[C@H]2CC[C@H](C(=O)N3CCC(O)CC3)CC2)n1`: in the data set with Rattus norvegicus, the Cmax is 91 ng/mL. Besides, the figures for the area under the curve AUC(0-inf) in [5] and in [16] were 9330 ng·h/mL and 490 ng·h/mL, respectively. The equilibrium dissociation constant (Kd) in data set [6] is 620 nM; in [7], 120 nM; in [8], 1800 nM; in data set [9], 2600 nM; in data set [10], 1800 nM; in data set [11], 330 nM. Further, the Kd at LIM domain kinase 2 stood at 2800 nM; in data set [13], 310 nM; in data set [15] it was 8800 nM; in [17], 6900 nM; in data set [19], 490 nM; in [20], 1900 nM. The figures for the dissociation constant (Kd) in data set [21] and in [24] were 6800 nM and 0.75 nM, respectively. For the same compound, the Papp A→B at 10 µM in data set [12] was found to be 0.2 ×10⁻⁶ cm/s. Also, in [14], the microsomal CLint was 30 µL/min/mg. Moreover, the half-life in data set [18] was 2.9 h. Moreover, the inhibition in [22] and in data set [25] was above 85% in each case. The same compound yielded a fraction unbound in [23] of 0.05.

In the case of `O[C@H]1CC[C@H](Nc2nccc(-n3ccc4ccccc43)n2)CC1`, the inhibition in [26] is below 50%; in data set [22] it was 84%; in the data set listed under Homo sapiens, below 50%; in data set [25], 79%.

For `O[C@H]1CC[C@H](Nc2nccc(-n3ncc4ccccc43)n2)CC1`, the inhibition is below 50% in data set [26], 73% in [22], below 50% in the data set listed under Homo sapiens and 75% in data set [25].

Consider `O[C@H]1CC[C@H](Nc2nccc(-c3n[nH]c4ccccc34)n2)CC1`, for which the inhibition in [27] was 85%; in the data set filed under Homo sapiens, below 50%.

Regarding `N[C@H]1CC[C@H](Nc2nccc(-n3nnc4ccccc43)n2)CC1`, the inhibition in data set [1] is below 50%; in data set [2], below 50%; in data set [3], below 50%; in data set [4] it was 98%.

One may read the IC50 as the concentration that inhibits the measured activity by half. `O[C@H]1CC[C@H](Nc2nccc(-n3nnc4ccccc43)n2)CC1` had a concentration for half-maximal inhibition (IC50) against Cytochrome P450 2C9 of 7.8 nM. Moreover, the inhibition in data set [26] was below 50%; in data set [22], 92%; in the data set filed under Homo sapiens, below 50%; in data set [25] it was 98%.
